Experimental data gathered from unrelated publications.
Protocols differ between the studies behind these lines.
SLC7A5: Large neutral amino acids transporter small subunit 1 (SLC7A5, Homo sapiens, UniProt Q01650)
XDH: Xanthine dehydrogenase/oxidase (XDH, Bos taurus, UniProt P80457)
SIRT1: NAD-dependent protein deacetylase sirtuin-1 (SIRT1, Homo sapiens, UniProt Q96EB6)
SPHK2: Sphingosine kinase 2 (SPHK2, Homo sapiens, UniProt Q9NRA0)

N[C@@H](Cc1cccc(C(=O)Oc2ccccc2)c1)C(=O)O  inhibition (SLC7A5; transporter uptake, inhibitor, radiometric; 200 µM): 85%
O=C(O)c1ccc(O)c(O)c1  inhibition (XDH; enzyme activity, inhibitor, absorbance; 100 µg/mL): 9.5%
CCCCCCCCCCCCNC(=S)NCCCC[C@H](NC(=O)OCc1ccccc1)C(=O)N[C@@H](Cc1c[nH]c2ccccc12)C(=O)N[C@@H](CCCCN)C(N)=O  inhibition (SIRT1; enzyme activity, inhibitor; 10 µM): 71%
O=C(NC1CCC1)[C@H](Cc1c[nH]c2ccccc12)NC(=O)[C@H](CCCCNC(=S)NCc1cc(O)no1)NS(=O)(=O)c1cccc(F)c1  inhibition (SIRT1; enzyme activity, inhibitor; 30 µM): 49%
CCc1ccc(CCc2ccc(-c3noc([C@@H]4CCCN4C(=N)N)n3)cc2C(F)(F)F)cc1  inhibition (SPHK2; enzyme activity, inhibitor, radiometric; 0.3 µM): 63%
CCCCCC1CC(=O)c2cc(Br)cc(Br)c2O1 (stereo not drawn)  inhibition (SIRT1; enzyme activity, inhibitor, fluorescence; 200 µM): 0.6%
CCCCCCCCCCCCCC(=O)NCCCC[C@H](NS(C)(=O)=O)C(=O)N[C@H](C)C(=O)N[C@@H](CCCNC(=N)N)C(N)=O  inhibition (SIRT1; enzyme activity, inhibitor; 10 µM): 23%
COc1cc(-c2cc(-c3ccc(N4CCNCC4)cc3)cnc2N)cc(OC)c1OC  inhibition (Platelet-derived growth factor receptor alpha (PDGFRA, Homo sapiens, UniProt P16234, D842V); enzyme activity, inhibitor; 1 µM): 90%
CC(C)CCn1c(SCC(=O)Nc2ccccc2C(F)(F)F)nc2nccnc2c1=O  inhibition (SPHK2; enzyme activity, inhibitor; 10 µM): < 20%
O=c1cc(-c2ccccc2)oc2c(Br)cc(Cl)cc12  inhibition (SIRT1; enzyme activity, inhibitor, fluorescence; 200 µM): 3.1%
COc1ccc(CCc2ccc(-c3noc([C@@H]4CCCN4C(=N)N)n3)cc2C(F)(F)F)cc1  inhibition (SPHK2; enzyme activity, inhibitor, radiometric; 0.3 µM): 45%
NC(CCOC(=O)c1ccccc1)C(=O)O (stereo not drawn)  inhibition (SLC7A5; transporter uptake, inhibitor, radiometric; 200 µM): 11%
O=C(O)c1ccc(O)cc1  inhibition (XDH; enzyme activity, inhibitor, absorbance; 100 µg/mL): 14.7%
O=C(Nc1ccc(S(=O)(=O)N2CCC(Cl)CC2)cc1)c1ccc([N+](=O)[O-])o1  inhibition (Alpha-1B adrenergic receptor (Adra1b, Rattus norvegicus, UniProt P15823); ligand displacement, radioligand; 10 µM): 13%
[H]/N=C(/N)N1CCC[C@H]1c1nc(-c2ccc(OCCC=CCCC)c(C(F)(F)F)c2)no1  inhibition (SPHK2; enzyme activity, inhibitor, radiometric; 0.3 µM): 56%
CCCCNC(=S)NCCCC[C@H](NS(=O)(=O)c1cccc(F)c1)C(=O)N[C@@H](Cc1c[nH]c2ccccc12)C(=O)NC1CCC1  inhibition (SIRT1; enzyme activity, inhibitor; 1 µM): > 95%
CCCC(=S)NCCCC[C@H](NS(C)(=O)=O)C(=O)N[C@H](C)C(=O)N[C@@H](CCCNC(=N)N)C(N)=O  inhibition (SIRT1; enzyme activity, inhibitor; 10 µM): 14%
O=C1C=C(c2ccc(O)c(O)c2)CO1  inhibition (XDH; enzyme activity, inhibitor, absorbance; 200 µg/mL): 50%
O=C(CSc1nc2nccnc2c(=O)n1CCc1ccccc1)Nc1ccccc1  inhibition (SPHK2; enzyme activity, inhibitor; 10 µM): < 20%
N=C(N)N1CCC[C@H]1c1nc(-c2ccc(CCc3ccc(C(F)(F)F)cc3)c(C(F)(F)F)c2)no1  inhibition (SPHK2; enzyme activity, inhibitor, radiometric; 0.3 µM): 59%
CSSc1ccccc1C(=O)O  inhibition (Procathepsin L (CTSL, Homo sapiens, UniProt P07711); enzyme activity, inhibitor, fluorescence; 20 µM): 93%
CCCCCC1CC(=O)c2cc([N+](=O)[O-])ccc2O1 (stereo not drawn)  inhibition (SIRT1; enzyme activity, inhibitor, fluorescence; 200 µM): 4.7%
OCCc1ccc(O)cc1  inhibition (XDH; enzyme activity, inhibitor, absorbance; 200 µg/mL): 21.2%
CNC(=O)c1cc(Oc2ccc(NC(=O)Nc3ccc(Cl)c(C(F)(F)F)c3)cc2)ccn1  inhibition (Platelet-derived growth factor receptor alpha (PDGFRA, Homo sapiens, UniProt P16234); enzyme activity, inhibitor; 10 µM): 95%
CCCCCCCCCCCCNC(=S)NCCCC[C@H](NC(=O)OCc1ccccc1)C(=O)N[C@@H](Cc1c[nH]c2ccccc12)C(=O)N[C@@H](CC(N)=O)C(N)=O  inhibition (SIRT1; enzyme activity, inhibitor; 10 µM): 29%
CCCCCC1CC(=O)c2cc(F)cc(F)c2O1 (stereo not drawn)  inhibition (SIRT1; enzyme activity, inhibitor, fluorescence; 200 µM): 0.4%
CCCCCCCCCCCCCC(=O)NNCCC[C@H](NC(=O)OCc1ccccc1)C(=O)N[C@@H](Cc1c[nH]c2ccccc12)C(=O)NC(C)C  inhibition (SIRT1; enzyme activity, inhibitor; 100 µM): 10%
O=Cc1c[nH]c2ccccc12  inhibition (XDH; enzyme activity, inhibitor, absorbance; 200 µg/mL): 13.1%
N[C@@H](Cc1cccc(OC(=O)c2ccccc2)c1)C(=O)O  inhibition (SLC7A5; transporter uptake, inhibitor, radiometric; 200 µM): 100%
O=C(NC1CCC1)[C@H](Cc1c[nH]c2ccccc12)NC(=O)[C@H](CCCCNC(=S)NCCc1nnn[nH]1)NS(=O)(=O)c1cccc(F)c1  inhibition (SIRT1; enzyme activity, inhibitor; 1 µM): 7%
[H]/N=C(\N)N1CCC[C@H]1c1nc(-c2ccc(OCC=Cc3ccccc3C(F)(F)F)c(C(F)(F)F)c2)no1  inhibition (SPHK2; enzyme activity, inhibitor, radiometric; 0.3 µM): 0%
CCCCCCCCCCCCNC(=S)NCCCC[C@H](NC(=O)OCc1ccccc1)C(=O)N[C@@H](Cc1c[nH]c2ccccc12)C(=O)N[C@@H](CCNC(=N)N)C(N)=O  inhibition (SIRT1; enzyme activity, inhibitor; 1 µM): 30%
CCCCCC1CC(=O)c2cc(Cl)ccc2O1 (stereo not drawn)  inhibition (SIRT1; enzyme activity, inhibitor, fluorescence; 200 µM): 2.7%
CN(C)C1CCN(CC#Cc2nn(C3CCCC3)c3nc(NCc4ccccc4)ncc23)C1 (stereo not drawn)  inhibition (Protein kinase C theta type (PRKCQ, Homo sapiens, UniProt Q04759); enzyme activity, inhibitor, FRET; 10 µM): 13%
O=Cc1ccc(O)cc1  inhibition (XDH; enzyme activity, inhibitor, absorbance; 200 µg/mL): 6.5%
NC(CCCNC(=O)c1ccccc1)C(=O)O (stereo not drawn)  inhibition (SLC7A5; transporter uptake, inhibitor, radiometric; 200 µM): 54%
O=C(CO)c1ccc(O)c(O)c1  inhibition (XDH; enzyme activity, inhibitor, absorbance; 100 µg/mL): 20%
C[C@@H](NC(=O)[C@H](CCCCNC(=O)C(F)(F)F)NS(C)(=O)=O)C(=O)N[C@@H](CCCNC(=N)N)C(N)=O  inhibition (SIRT1; enzyme activity, inhibitor; 100 µM): 14%
CCCCCCCC1CC(=O)c2cc(Cl)cc(Br)c2O1 (stereo not drawn)  inhibition (SIRT1; enzyme activity, inhibitor, fluorescence; 200 µM): 7.5%
N=C(N)N1CCC[C@H]1c1nc(-c2ccc(CCC3CCCCC3)c(C(F)(F)F)c2)no1  inhibition (SPHK2; enzyme activity, inhibitor, radiometric; 0.3 µM): 71%
CC(C)(C)C(=O)OCOP(=O)(Cc1ccccc1CP(=O)(OCOC(=O)C(C)(C)C)OCOC(=O)C(C)(C)C)OCOC(=O)C(C)(C)C  inhibition (Signal transducer and activator of transcription 5B, SH2 (STAT5B, Homo sapiens, UniProt P51692); ligand displacement, FP; 100 µM): -1%
CCCCCC1CC(=O)c2cc(Cl)cc(Br)c2O1 (stereo not drawn)  inhibition (SIRT1; enzyme activity, inhibitor, fluorescence; 200 µM): 6.2%
CCCC=CCOc1ccc(-c2noc([C@@H]3CCCN3C(=N)N)n2)cc1C(F)(F)F  inhibition (SPHK2; enzyme activity, inhibitor, radiometric; 0.3 µM): 28%
CCCCCCCCCCCCNC(=S)NCCCC[C@H](NC(=O)OCc1ccccc1)C(=O)N[C@@H](Cc1c[nH]c2ccccc12)C(=O)N[C@@H](CCC(=O)O)C(N)=O  inhibition (SIRT1; enzyme activity, inhibitor; 1 µM): 28%
NC(CNC(=O)c1ccccc1)C(=O)O (stereo not drawn)  inhibition (SLC7A5; transporter uptake, inhibitor, radiometric; 200 µM): 4.6%
CCCCCC1CCc2cc(Cl)cc(Br)c2O1 (stereo not drawn)  inhibition (SIRT1; enzyme activity, inhibitor, fluorescence; 200 µM): -5.2%
CCCc1ccc(CCc2ccc(-c3noc([C@@H]4CCCN4C(=N)N)n3)cc2C(F)(F)F)cc1  inhibition (SPHK2; enzyme activity, inhibitor, radiometric; 0.3 µM): 65%
OCCc1ccc(O)c(O)c1  inhibition (XDH; enzyme activity, inhibitor, absorbance; 200 µg/mL): 12.5%
